Assay [1] addresses T1, RyR1/FKBP12 (Homo sapiens) (UniProt P21817+P62942). Description: Stabilization of FKBP12/RyR1 protein-protein interaction in human 8220 myoblast-derived myotubes assessed as reversal of SIN1-induced intracellular calcium leakage at 150 nM preincubated for 12 hrs followed by SIN1 stimulation and measured after 6 hrs by fura-2 AM dye based fluorescence assay relative to control. The conditions noted are these: Myotube, time 18.0 hrs. The method in brief:
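Immortalized human 8220 myoblasts differentiated 9 days into myotubes, pretreated with compounds at 150 nM for 12 h, then stressed with 5 mM SIN1 for 6 h. Loaded with Fura-2AM ([…]) plus 0.02% pluronic acid, 30 min, 37 °C; calcium from 340/380 nm excitation ratio. Six replicates, ≥4 images each; recovery score = (treated − untreated)/(control − untreated) × 100.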
(In general: A change in cytosolic calcium serves as a functional read-out for many receptors and channels.)

Assay [2] deals with T2, Peptidyl-prolyl cis-trans isomerase FKBP1A (Homo sapiens, UniProt P62942). Description: Binding affinity to FKBP12 (unknown origin) expressed in HEK293 cells co-expressing FRB assessed as induction of FKBP12-FRB dimerization at […] measured for 15 mins by nano-glo live cell reagent based luminescence assay. The method, boiled down:
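HEK293 cells on poly-D-lysine, transfected with FRB-LgBiT and FKBP-SmBiT vectors (12.5 ng/mL each); assayed 20–24 h later in CO2-independent medium with Nano-Glo Live Cell Reagent at 37 °C. Compound added alone at […]; dimerization luminescence (RLU) followed over time, each addition recorded 15 min.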

The target of assay [3] is T2, Peptidyl-prolyl cis-trans isomerase FKBP1A. Description: Binding affinity to FKBP12 (unknown origin) expressed in HEK293 cells co-expressing FRB assessed as inhibition of rapamycin-induced FKBP12-FRB dimerization measured after 25 mins by nano-glo live cell reagent based luminescence assay.
Assay [4] addresses T1, RyR1/FKBP12 (Homo sapiens). As to the kind of experiment: Stabilization of FKBP12/RyR1 protein-protein interaction in human myotubes assessed as reversal of SIN1-induced reduction in FKBP12/RyR1 co-localization at 150 nM by in situ proximity ligation assay relative to control. Also noted: scale not given: the % may be the effect or the level left. The conditions noted are these: Myotube. The method, boiled down: (§1)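 Human myotubes 7–9 days into differentiation, treated at 150 nM, then 5 mM SIN1 for 30 min; PFA-fixed, anti-RyR1 mouse mAb overnight, Duolink orange PLA, MyHC-FITC and DAPI counterstain. Co-localization spots quantified as % of untreated control; 11–15 fields from 3–4 cultures, ≥8 myotubes per field; one-way ANOVA with Dunnett's test.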

Assay [5] deals with T1, RyR1/FKBP12 (Homo sapiens). Description: Effect on FKBP12/RyR1 protein-protein interaction in human myotubes by in situ proximity ligation assay. The conditions noted are these: Myotube. The method, boiled down:
as §1

The target in assay [6] is T1, RyR1/FKBP12 (Homo sapiens). Description: Stabilization of FKBP12/RyR1 protein-protein interaction in human myotubes assessed as reversal of SIN1-induced reduction in FKBP12/RyR1 co-localization by measuring increase in FKBP12/RyR1 co-localization at 150 nM by in situ proximity ligation assay relative to control. The assay is classed as tissue-based. Also noted: scale not given: the % may be the effect or the level left. As to conditions: Myotube. The method, boiled down: as §1

As usually defined, the IC50 is the midpoint of a concentration-inhibition curve.

The source made the active and inactive calls. No cut-off for these calls is given here.

T2 sequence (P62942 whole entry): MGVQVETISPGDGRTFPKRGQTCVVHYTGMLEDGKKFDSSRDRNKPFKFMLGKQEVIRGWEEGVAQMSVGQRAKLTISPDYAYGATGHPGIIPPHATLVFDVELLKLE

`CC(C)(C)OC(=O)NCCCC[C@@H](C(=O)O)n1cc(CSc2cccc(Cl)c2)nn1`: in assay [1], the result was inactive.

On to `COc1cccc(SCc2cn(C(C)(C)C(=O)O)nn2)c1`, for which the Activity in assay [1] is < 90%.

For the molecule `O=C(O)Cn1cc(CSc2cccc(Cl)c2)nn1`, the outcome in assay [1] was inactive. On to `COc1cccc(SCc2cn([C@H](CC(C)C)C(=O)O)nn2)c1`, for which, in assay [1], the result was Active. On the same count and under the same terms, to `COc1cccc(SCc2cn([C@H](Cc3ccccc3)C(=O)O)nn2)c1` belongs “Active”. Still for that read-out and setting: to `O=C(O)Cn1cc(CSc2ccccc2)nn1` belongs < 90%; to `CCC[C@H](C(=O)O)n1cc(CSc2cccc(OC)c2)nn1`, “Active”.

Turning to `COc1cccc(SCc2cn([C@@H](Cc3ccccc3)C(=O)O)nn2)c1`, in assay [1], the outcome was Active. On to `COc1cccc(SCc2cn(CC(=O)O)nn2)c1`, for which the outcome in assay [2] and in assay [5] was inactive. The 50% inhibitory concentration (IC50) in assay [3] turned out to be 3.32 µM. Moreover, the Activity in assay [4] was 46%; in assay [1], < 90%. Turning to `O=C(O)[C@@H](Cc1ccc(O)cc1)n1cc(CSc2cccc(C(F)(F)F)c2)nn1`, the outcome in assay [1] was Active. Still for that read-out and setting: the result for `O=C(O)[C@H](Cc1ccc(O)cc1)n1cc(CSc2cccc(C(F)(F)F)c2)nn1` reads “inactive”; that for `O=C(O)[C@@H](Cc1ccccc1)n1cc(CSc2cccc(C(F)(F)F)c2)nn1`, “inactive”; that for `COc1ccc(SCc2cn(CC(=O)O)nn2)cc1`, < 90%. On the same count and under the same terms, to `O=C(O)Cn1cc(CSc2c(F)c(F)cc(F)c2F)nn1` belongs < 90%; to `Cc1ccc(SCCc2cn(CC(=O)O)nn2)cc1`, < 90%. In the case of `COc1ccc2c(c1)CN(C)CCS2`, the Activity in assay [6] turned out to be 84%; in assay [4], 56%. Moreover, the outcome in assay [5] was inactive. Further, the result in assay [1] was Active.

(Values after ChEMBL document CHEMBL4732161, “Discovery of a novel family of FKBP12 "reshapers" and their use as calcium modulators in skeletal muscle under nitro-oxidative stress” (Eur J Med Chem, 2021).)
